Here are results for two molecules from ChEMBL document CHEMBL3526127, “Absorption, elimination, and metabolism of CS-1036, a novel α-amylase inhibitor in rats and monkeys, and the relationship between gastrointestinal distribution and suppression of glucose absorption” (Drug Metab Dispos, 2013).

Data set [1] has as its system Rattus norvegicus. Description: Total drug excretion in F344 rat at 1 mg/kg, iv administered as single dose after 0 to 48 hrs by scintillation counting method. Type of data set: ADME, organism-based. As to conditions: in vivo. The arrangement: dose 1 mg/kg, route intravenous. The method, boiled down:
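Fasted F344 rats (n = 4) received [14C]-labelled drug at 1 mg/kg (41.9 µCi/kg), iv via tail vein or oral. They were housed in metabolic cages. Urine and feces were collected to 168 h, and expired CO2 was trapped in 2-aminoethanol/2-methoxyethanol to 48 h. Radioactivity was counted by liquid scintillation, feces after homogenization. Results are % of dose.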

Data set [2] can be described thus: Drug distribution in F344 rat cecum at 1 mg/kg, po administered as single dose after 2 hrs by scintillation counting method. The arrangement: dose 1 mg/kg, route oral. Type of data set: ADME, organism-based, Caecum. As to conditions: in vivo. The procedure, abridged: (§1)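 [14C]-labelled drug (1 mg/kg, 42.4 µCi/kg) was given orally to fasted F344 rats (148–168 g, n = 3). Contents of stomach, duodenum+jejunum, ileum and cecum were washed out with water at 0.5–8 h, homogenized, solubilized and counted by liquid scintillation. Results are % of dose, mean ± S.D.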

Data set [3] in a line: Drug excretion in F344 rat feces at 1 mg/kg, iv administered as single dose after 0 to 48 hrs by scintillation counting method. Format: ADME, organism-based. The arrangement: dose 1 mg/kg, route intravenous. As to conditions: in vivo. The method, boiled down:
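Fasted F344 rats (152–156 g iv via tail vein; 154–159 g oral; n = 4) received [14C]-labelled drug at 1 mg/kg (41.9 µCi/kg). Animals were kept in metabolic cages; urine and feces were collected to 168 h, and expired CO2 was trapped in 2-aminoethanol/2-methoxyethanol (1:1) to 48 h. Samples were counted by liquid scintillation (feces homogenized). Results are % of dose, mean ± S.D.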

Another data set concerns Cynomolgus monkey. Description: Total drug excretion in cynomolgus monkey at 3 mg/kg, po administered as single dose after 0 to 48 hrs by scintillation counting method. Type of data set: ADME, organism-based, Macaca fascicularis. Particulars: in vivo. The arrangement: dose 3 mg/kg, route oral. The method, boiled down:
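Fasted male cynomolgus monkeys (n = 4) were dosed with 14C-labelled drug at 3 mg/kg, iv via saphenous vein (191 µCi/kg) or orally by stomach catheter (156.5 µCi/kg). Urine, feces and cage-wash water were collected to 336 h. Radioactivity was measured by liquid scintillation counting, with feces homogenized in water, and expressed as % of dose.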

Data set [4] can be described thus: Drug metabolism in anaerobic culture broth of human feces assessed as 1,4-dideoxy-1,4-imino-D-arabinitol formation at 63.5 uCi/ml after 24 hrs at 35 degC by LC-MS/MS method. Format: ADME, tissue-based.
Data set [5] deals with Rattus norvegicus. In words: Total drug excretion in bile duct cannulated F344 rat at 1 mg/kg, po administered as single dose after 0 to 48 hrs by scintillation counting method. Type of data set: ADME, organism-based. More on the design: dose 1 mg/kg, route oral. Particulars: in vivo. The method, boiled down:
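Under ether anesthesia, the common bile duct of fasted F344 rats was cannulated. After recovery, rats received 1 mg/kg (41.9 µCi/kg) of the 14C-labelled compound iv or by oral gavage (n = 4). They were kept in Bollman cages, and bile was collected at 0–6, 6–24, 24–30 and 30–48 h at 4°C. Radioactivity was measured by liquid scintillation counting as % of dose.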

The test system of a further data set is Ileum. Description: Drug distribution in F344 rat ileum at 1 mg/kg, po administered as single dose after 1 hr by scintillation counting method. More on the design: dose 1 mg/kg, route oral. As to conditions: in vivo. Type of data set: ADME, organism-based. The method, boiled down:
as §1

A short description of data set [6]: Drug excretion in cynomolgus monkey feces at 3 mg/kg, po administered as single dose after 48 hrs by scintillation counting method. Particulars: in vivo.
A short description of data set [7]: Drug metabolism in po dosed F344 rat urine assessed as 1,4-dideoxy-1,4-imino-D-arabinitol formation by LC-MS/MS method. Type of data set: ADME, organism-based. Particulars: in vivo.
The nature of data set [8]: Tmax in cynomolgus monkey at 3 mg/kg, po administered as single dose by LC-MS/MS method. Type of data set: ADME, organism-based, Macaca fascicularis. More on the design: dose 3 mg/kg, route oral. As to conditions: in vivo. The method, boiled down:
(§2)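 Male F344 rats (146–185 g) and male cynomolgus monkeys (3.48–4.29 kg), n = 4 each, fasted overnight, received single iv or oral doses of 0.3, 1.0, 3.0 or 10.0 mg/kg. Monkeys had 2-week washouts between doses. Plasma was sampled to 48 h and assayed by LC-MS/MS with deuterated internal standard. Noncompartmental analysis: tmax observed; t1/2 by regression on ≥3 terminal log points; Vss = dose·AUMC/(AUC0–inf)²; Foral = oral/iv AUC0–inf at the same dose.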

Data set [9] is described as follows: Clearance in F344 rat at 10 mg/kg, iv administered as single dose by LC-MS/MS method. Format: ADME, organism-based. The arrangement: dose 10 mg/kg, route intravenous. Particulars: in vivo. The method, boiled down:
(§3)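 Fasted male F344 rats (146–185 g) and male cynomolgus monkeys (3.48–4.29 kg), n = 4 each, received a single iv dose; monkeys had 2-week washouts between doses. Blood was sampled up to 48 h and plasma stored at […]. Plasma parent was quantified by LC-MS/MS with a deuterated internal standard. CL = dose/AUC0–inf by noncompartmental analysis; mean ± S.D.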

The next data set concerns the target T1, Alpha amylase (Homo sapiens, UniProt P0DUB6).
T1 sequence (P0DUB6 whole entry): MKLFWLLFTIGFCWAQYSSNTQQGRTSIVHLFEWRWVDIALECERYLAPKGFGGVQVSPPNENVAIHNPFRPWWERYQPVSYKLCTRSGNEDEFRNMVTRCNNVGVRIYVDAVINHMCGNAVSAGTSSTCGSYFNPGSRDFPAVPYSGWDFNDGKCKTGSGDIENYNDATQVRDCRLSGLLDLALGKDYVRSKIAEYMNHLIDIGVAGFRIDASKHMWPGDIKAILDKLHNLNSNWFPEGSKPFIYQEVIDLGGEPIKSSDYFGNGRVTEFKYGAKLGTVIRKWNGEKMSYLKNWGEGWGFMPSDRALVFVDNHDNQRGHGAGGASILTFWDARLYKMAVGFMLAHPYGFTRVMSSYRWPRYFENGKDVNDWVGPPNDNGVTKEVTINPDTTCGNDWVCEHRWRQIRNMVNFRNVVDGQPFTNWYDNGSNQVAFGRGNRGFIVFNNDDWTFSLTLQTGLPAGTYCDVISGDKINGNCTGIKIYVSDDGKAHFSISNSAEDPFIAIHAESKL
Description: Inhibition of pancreatic alpha amylase (unknown origin).

A short description of data set [10]: AUClast in F344 rat at 1 mg/kg, po administered as single dose by LC-MS/MS method. Type of data set: ADME, organism-based. The arrangement: time 0 - last, dose 1 mg/kg, route oral. Particulars: plasma. The method, boiled down:
(§4)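 Fasted male F344 rats (146–185 g) or male cynomolgus monkeys (3.48–4.29 kg), n = 4 per dose, given single iv or oral dose of 0.3, 1.0, 3.0 or 10.0 mg/kg; monkeys dosed with 2-week washouts. Blood sampled to 48 h; plasma stored frozen. LC-MS/MS with deuterated internal standard. Noncompartmental analysis: AUClast by trapezoidal rule; AUC0–inf = AUClast + Ctz/terminal rate constant; mean ± S.D.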

Data set [11] in a line: Tmax in F344 rat at 1 mg/kg, po administered as single dose by LC-MS/MS method. Format: ADME, organism-based. More on the design: dose 1 mg/kg, route oral. As to conditions: in vivo. The method, boiled down: as §2
A short description of data set [12]: Clearance in F344 rat at 1 mg/kg, iv administered as single dose by LC-MS/MS method. Type of data set: ADME, organism-based. The arrangement: dose 1 mg/kg, route intravenous. Particulars: in vivo. The procedure, abridged: as §3
Data set [13] in a line: AUC (0 to infinity) in F344 rat at 10 mg/kg, po administered as single dose by LC-MS/MS method. Type of data set: ADME, organism-based. The arrangement: time infinity, dose 10 mg/kg, route oral. As to conditions: plasma. The procedure, abridged: as §4
Data set [14] can be described thus: Oral bioavailability in F344 rat at 3 mg/kg administered as single dose by LC-MS/MS method. Particulars: in vivo. Type of data set: ADME, organism-based. The method, boiled down:
as §2

Data set [15] can be described thus: AUC (0 to infinity) in F344 rat at 10 mg/kg, iv administered as single dose by LC-MS/MS method. Format: ADME, organism-based. As to conditions: plasma. The arrangement: time infinity, dose 10 mg/kg, route intravenous. The method, boiled down: as §4

Consider `C[C@H]1O[C@@H](O[C@H]2[C@H](O)[C@@H](O)[C@@H](O[14C@H]3[14C@H](O)[14CH2]N[14C@@H]3[14CH2]O)O[C@@H]2CO)[C@H](O)[C@@H](O)[C@@H]1O`, for which the Drug excretion was 86.96% in the data set with Rattus norvegicus [1]; 15.66% in [3]; 83.8% in the data set with Cynomolgus monkey; 0.59% in the data set with Rattus norvegicus [5]; 48.7% in data set [6]. The results for the Drug uptake (in [2]; with Ileum) were 49.9% and 67.7%, respectively. Further, the Drug metabolism entry in data set [4] and in data set [7] was “metabolite_detected” in each case.

The Tmax is the time at which the peak concentration occurs. In general, clearance refers to a measure of how efficiently the substance is removed, as volume per time. The IC50 is the concentration that inhibits the measured activity by half. By AUC(0-t) is commonly meant the area under the concentration-time curve up to a stated or last time point. Broadly, the AUC(0-inf) is the area under the concentration-time curve extrapolated to infinity. Usually bioavailability stands for the share of a dose that reaches the circulation, judged against a reference dose that is usually intravenous. Turning to `C[C@H]1O[C@@H](O[C@H]2[C@H](O)[C@@H](O)[C@@H](O[C@H]3[C@H](O)CN[C@@H]3CO)O[C@@H]2CO)[C@H](O)[C@@H](O)[C@@H]1O`, the Tmax in data set [8] came to 1.75 h; in data set [11], 0.417 h. In addition, the clearance in data set [9] stood at 3.16 mL/min/kg; in data set [12], 3.44 mL/min/kg. At Alpha amylase, this molecule returned an IC50 of 450 nM. Also, the AUC(0-t) in [10] turned out to be 110 ng·h/mL. Further, the results for the AUC(0-inf) in data set [13] and in data set [15] were 1080 ng·h/mL and 53200 ng·h/mL, respectively. In [14], this molecule registered a bioavailability of 1.73%.
